Experimental data published in ChEMBL document CHEMBL1781935, “Amberlite-IRA-402 (OH) ion exchange resin mediated synthesis of indolizines, pyrrolo [1,2-a] quinolines and isoquinolines: antibacterial and antifungal evaluation of the products” (2011).
≈ marks a conversion by molar mass, not a printed value. Calls of active or inactive are those of the source. The rule behind the calls is not given here.

How the values were obtained:
Cryptococcus neoformans [1] = assay: Antifungal activity against […] after 96 hrs; type: functional
How it was run: (§1)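 Clinical isolates grown on Sabouraud dextrose agar at 28 °C. MIC was set by broth dilution in Sabouraud dextrose broth (0.1 ml of 2 × 10^5 spores/ml, 1–1500 µg/ml) or by agar dilution (2 × 10^5 spores/spot), with an antibiotic control, at 28 °C for 96 h. The lowest concentration with no visible growth was taken.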

Aspergillus niger [2] = assay: Antifungal activity against Aspergillus niger after 96 hrs; type: functional; how it was run: as §1
Candida albicans [3] = assay: Antifungal activity against Candida albicans after 96 hrs; type: functional; how it was run: as §1
Candida tropicalis [4] = assay: Antifungal activity against Candida tropicalis after 96 hrs; type: functional; how it was run: as §1
Escherichia coli [5] = assay: Antibacterial activity against Escherichia coli ATCC 25938; type: functional
How it was run: (§2)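 MIC by broth and agar dilution. Broth: 0.1 ml suspension (2 × 10^6 cfu/ml) in Mueller-Hinton broth with test drug at 1–1000 µg/ml, 37 °C overnight. Agar: serial drug dilutions in Mueller-Hinton agar, spot-inoculated with 2 × 10^6 cfu/spot, 37 °C for 24 h. MIC was the lowest concentration with no visible growth. Antibiotic controls were included.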

Shigella dysenteriae [6] = assay: Antibacterial activity against Shigella dysenteriae isolate 3 at 1 to 1000 ug/ml after overnight incubation by disc diffusion method; type: functional
Staphylococcus aureus [7] = assay: Antibacterial activity against Staphylococcus aureus ATCC 25923; type: functional; how it was run: as §2
Candida albicans [8] = assay: Antifungal activity against Candida albicans at 1 to 1500 ug/ml after 96 hrs by disc diffusion method; type: functional
How it was run: (§3)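 Disc diffusion on Sabouraud dextrose agar. Plates seeded with 0.1 ml fungal spore suspension (2 × 10^5 spores/ml). Sterile 6 mm discs were impregnated with compound solutions at 1–1500 µg/ml and incubated at 28 °C for 96 h. Read-out was the clear inhibition zone. Strains were clinical isolates.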

Klebsiella pneumoniae [9] = assay: Antibacterial activity against Klebsiella pneumoniae isolate J/1/4; type: functional; how it was run: as §2
Escherichia coli [10] = assay: Antibacterial activity against Escherichia coli ATCC 25938 at 1 to 1000 ug/ml after overnight incubation by disc diffusion method; type: functional
How it was run: (§4)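 Disc diffusion on Mueller-Hinton agar. Plates seeded with 0.1 ml bacterial suspension (2 × 10^6 cfu/ml). Sterile 6 mm paper discs were impregnated with compound solutions at 1–1000 µg/ml and incubated at 37 °C overnight. Read-out was the diameter of the clear inhibition zone. Stocks were 1 mg/ml in 4% Tween 80 or 4% propylene glycol.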

Vibrio cholerae [11] = assay: Antibacterial activity against Vibrio cholerae isolate 720 at 1 to 1000 ug/ml after overnight incubation by disc diffusion method; type: functional
Shigella dysenteriae [12] = assay: Antibacterial activity against Shigella dysenteriae isolate 3; type: functional
Aspergillus niger [13] = assay: Antifungal activity against Aspergillus niger at 1 to 1500 ug/ml after 96 hrs by disc diffusion method; type: functional; how it was run: as §3
Cryptococcus neoformans [14] = assay: Antifungal activity against […] at 1 to 1500 ug/ml after 96 hrs by disc diffusion method; type: functional, organism-based; how it was run: as §3
Micrococcus luteus [15] = assay: Antibacterial activity against Micrococcus luteus AGD1 at 1 to 1000 ug/ml after overnight incubation by disc diffusion method; type: functional; how it was run: as §4
Salmonella typhi [16] = assay: Antibacterial activity against Salmonella typhi DIRW at 1 to 1000 ug/ml after overnight incubation by disc diffusion method; type: functional; conditions: Salmonella enterica subsp. enterica serovar Typhi
Enterococcus faecalis [17] = assay: Antibacterial activity against Streptococcus faecalis isolate 29212; type: functional; how it was run: as §2
Candida tropicalis [18] = assay: Antifungal activity against Candida tropicalis at 1 to 1500 ug/ml after 96 hrs by disc diffusion method; type: functional; how it was run: as §3
Vibrio cholerae [19] = assay: Antibacterial activity against Vibrio cholerae isolate 7201 at 1 to 1000 ug/ml after overnight incubation by disc diffusion method; type: functional
Salmonella typhimurium [20] = assay: Antibacterial activity against Salmonella Typhimurium isolate 11; type: functional, Salmonella enterica subsp. enterica serovar Typhimurium; conditions: Salmonella enterica; how it was run: as §2
Salmonella typhi [21] = assay: Antibacterial activity against Salmonella typhi DIRW; type: functional, Salmonella enterica subsp. enterica serovar Typhi; conditions: Salmonella enterica
Aspergillus niger [22] = assay: Antifungal activity against Aspergillus niger after 96 hrs by dry weight calculation; type: functional, organism-based
How it was run: (§5)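 Fungicidal testing with double-fold drug dilutions in Sabouraud dextrose broth. Tubes inoculated with 1 ml spore suspension (2 × 10^5 spores/ml) and shaken at 200 rpm at 28 °C for 96 h. Drug was added at mid-logarithmic growth. Growth was measured as sample dry weight after drying at 60 °C.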

Candida albicans [23] = assay: Antifungal activity against Candida albicans after 96 hrs by dry weight calculation; type: functional, organism-based; how it was run: as §5
Salmonella typhimurium [24] = assay: Antibacterial activity against Salmonella Typhimurium isolate 11 at 1 to 1000 ug/ml after overnight incubation by disc diffusion method; type: functional, organism-based; conditions: Salmonella enterica subsp. enterica serovar Typhimurium; how it was run: as §4
Shigella flexneri [25] = assay: Antibacterial activity against Shigella flexneri DN13 at 1 to 1000 ug/ml after overnight incubation by disc diffusion method; type: functional; how it was run: as §4
Shigella flexneri [26] = assay: Antibacterial activity against Shigella flexneri DN13; type: functional; how it was run: as §2
Vibrio cholerae [27] = assay: Antibacterial activity against Vibrio cholerae isolate 7201; type: functional
Bacillus subtilis [28] = assay: Antibacterial activity against Bacillus subtilis UC564 at 1 to 1000 ug/ml after overnight incubation by disc diffusion method; type: functional; how it was run: as §4
Vibrio parahaemolyticus [29] = assay: Antibacterial activity against Vibrio parahaemolyticus isolate 72016; type: functional; how it was run: as §2
Pseudomonas aeruginosa [30] = assay: Antibacterial activity against Pseudomonas aeruginosa ATCC 27853; type: functional; how it was run: as §2
Bacillus subtilis [31] = assay: Antibacterial activity against Bacillus subtilis UC564; type: functional; how it was run: as §2
Vibrio parahaemolyticus [32] = assay: Antibacterial activity against Vibrio parahaemolyticus isolate 72016 at 1 to 1000 ug/ml after overnight incubation by disc diffusion method; type: functional; how it was run: as §4
Klebsiella pneumoniae [33] = assay: Antibacterial activity against Klebsiella pneumoniae isolate J/1/4 at 1 to 1000 ug/ml after overnight incubation by disc diffusion method; type: functional; how it was run: as §4
Enterococcus faecalis [34] = assay: Antibacterial activity against Enterococcus faecalis isolate 29212 at 1 to 1000 ug/ml after overnight incubation by disc diffusion method; type: functional; how it was run: as §4
Micrococcus luteus [35] = assay: Antibacterial activity against Micrococcus luteus AGD1; type: functional; how it was run: as §2
Staphylococcus aureus [36] = assay: Antibacterial activity against Staphylococcus aureus ATCC 25923 at 1 to 1000 ug/ml after overnight incubation by disc diffusion method; type: functional; how it was run: as §4
Pseudomonas aeruginosa [37] = assay: Antibacterial activity against Pseudomonas aeruginosa ATCC 27853 at 1 to 1000 ug/ml after overnight incubation by disc diffusion method; type: functional; how it was run: as §4

Question: What does the source list for `OC(Cn1cncn1)(Cn1cncn1)c1ccc(F)cc1F` [FLUCONAZOLE]?
Answer: MIC (Cryptococcus neoformans [1]): 8 µg/mL (≈ 26.1 µM); MIC (Aspergillus niger [2]): 10 µg/mL (≈ 32.7 µM); MIC (Candida albicans [3]): 4 µg/mL (≈ 13.1 µM); MIC (Candida tropicalis [4]): 8 µg/mL (≈ 26.1 µM)

Question: Which results are given for `O=C(c1ccccc1)c1c(-c2ccccc2)cc2c3ccccc3ccn12`?
Answer: MIC (Escherichia coli [5]): 32 µg/mL (≈ 92.1 µM); diameter of the inhibition zone (DIZ) (Shigella dysenteriae [6]): 8 mm; MIC (Staphylococcus aureus [7]): 128 µg/mL (≈ 368 µM); diameter of the inhibition zone (DIZ) (Candida albicans [8]): 30 mm; MIC (Klebsiella pneumoniae [9]): 64 µg/mL (≈ 184 µM); diameter of the inhibition zone (DIZ) (Escherichia coli [10]): 10 mm; diameter of the inhibition zone (DIZ) (Vibrio cholerae [11]): 9 mm; MIC (Shigella dysenteriae [12]): 128 µg/mL (≈ 368 µM); diameter of the inhibition zone (DIZ) (Aspergillus niger [13]): 12 mm; diameter of the inhibition zone (DIZ) (Cryptococcus neoformans [14]): inactive; diameter of the inhibition zone (DIZ) (Micrococcus luteus [15]): inactive; diameter of the inhibition zone (DIZ) (Salmonella typhi [16]): inactive; MIC (Enterococcus faecalis [17]): 500 µg/mL (≈ 1440 µM); diameter of the inhibition zone (DIZ) (Candida tropicalis [18]): 10 mm; diameter of the inhibition zone (DIZ) (Vibrio cholerae [19]): 9 mm; MIC (Salmonella typhimurium [20]): > 500 µg/mL; MIC (Salmonella typhi [21]): > 500 µg/mL; Activity (Aspergillus niger [22]): Dose-dependent effect; Activity (Candida albicans [23]): Dose-dependent effect; diameter of the inhibition zone (DIZ) (Salmonella typhimurium [24]): inactive; diameter of the inhibition zone (DIZ) (Shigella flexneri [25]): inactive; MIC (Shigella flexneri [26]): 500 µg/mL (≈ 1440 µM); MIC (Vibrio cholerae [27]): 64 µg/mL (≈ 184 µM); diameter of the inhibition zone (DIZ) (Bacillus subtilis [28]): 10.2 mm; MIC (Vibrio parahaemolyticus [29]): 500 µg/mL (≈ 1440 µM); MIC (Pseudomonas aeruginosa [30]): 128 µg/mL (≈ 368 µM); MIC (Bacillus subtilis [31]): 32 µg/mL (≈ 92.1 µM); MIC (Aspergillus niger [2]): 500 µg/mL (≈ 1440 µM); diameter of the inhibition zone (DIZ) (Vibrio parahaemolyticus [32]): inactive; diameter of the inhibition zone (DIZ) (Klebsiella pneumoniae [33]): 10.5 mm; diameter of the inhibition zone (DIZ) (Enterococcus faecalis [34]): inactive; MIC (Micrococcus luteus [35]): 500 µg/mL (≈ 1440 µM); MIC (Candida albicans [3]): 500 µg/mL (≈ 1440 µM); diameter of the inhibition zone (DIZ) (Staphylococcus aureus [36]): 8.5 mm; diameter of the inhibition zone (DIZ) (Pseudomonas aeruginosa [37]): 8.1 mm; MIC (Candida tropicalis [4]): 1000 µg/mL (≈ 2880 µM)
